SUMO1-SIM PPI: modulators of SUMO1 protein-protein interactions, primary screen, biochemical, uHTS; inhibition, % at 20 µM; 0.33% of 360,000 active; AID 602429, 2012; SUMO1 binding to a labelled peptide, TR-FRET, 1 h; Small ubiquitin-related modifier 1 (Homo sapiens), P63165; in the data active = inhibition above about 37%
GRK2 aptamer HTS: compounds blocking aptamer binding on GRK2 – biochemical, human GRK2, bead flow cytometry, HTS, primary screen; Beta-adrenergic receptor kinase 1 (Homo sapiens), P25098; FAM-aptamer displacement from GRK2; inhibition of aptamer binding, % at 10 µM; 0.59% of 330,000 active;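 active = inhibition of aptamer binding above 40%, roughly 3 SD of noise, on plates passing a quality check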;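 note: median bead fluorescence of bound FAM aptamer so fluorescent compounds give negative values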
Scp1 inh: Scp-1 phosphatase inhibitors, primary screen, biochemical, colorimetric, uHTS | Carboxy-terminal domain RNA polymerase II polypeptide A small phosphatase 1 (Homo … | Recombinant Scp1, phosphopeptide, malachite green phosphate absorbance | inhibition, % at 20 µM | 0.88% of 340,000 active | AID 493091, 2011;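 active = inhibition above about 50% at 20 µM, limit read from the data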;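 note: plate controls were DMSO wells with enzyme for no effect and wells lacking enzyme for full effect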
Target sequence (Q9GZU7 76-261 limits assumed): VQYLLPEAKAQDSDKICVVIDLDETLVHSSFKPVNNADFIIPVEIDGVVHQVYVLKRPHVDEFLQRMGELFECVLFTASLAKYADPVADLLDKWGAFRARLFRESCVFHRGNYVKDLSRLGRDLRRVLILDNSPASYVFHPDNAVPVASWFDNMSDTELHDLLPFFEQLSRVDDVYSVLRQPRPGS
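Material: truncated SCP-1 phosphatase (76-261aa) / Buffer or medium: 50 mM Tris acetate pH 5.5, 0.005% Tween-20, 10 mM MgCl2 / Compound dosing: one concentration, 20 µM, with 1.0% DMSO / Incubation: 45 min room-temperature reaction, 5 min colour, 30 min stabiliser / Detection: colorimetric free-phosphate detection, absorbance 630 nm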
STEP inh: STEP phosphatase inhibitors, primary screen, biochemical, fluorescence intensity, uHTS | Tyrosine-protein phosphatase non-receptor type 5 (Homo sapiens), P54829 | recombinant STEP, OMFP fluorogenic substrate | inhibition, % at 20 µM | 0.25% of 360,000 active;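 active = inhibition at 20 µM, scaled per plate between control wells, above about 37%, limit read from the data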;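 note: 0% = DMSO with enzyme and substrate and 100% = substrate only without enzyme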
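Assay system: isolated STEP enzyme / Timing: 20 min at room temperature, dark / Doses: 20 µM, 1% DMSO / Technique: fluorescence intensity, excitation 480 nm, emission 540 nm / Reagent: fluorogenic phosphatase substrate OMFP at 25 µM final / Measure: percent inhibition scaled to no-enzyme and uninhibited-enzyme controls, plate-pattern corrected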
DNMT1 block: human DNMT1 methyltransferase inhibitors, primary screen, biochemical, molecular beacon, fluorescence, HinP1I cleavage, uHTS; inhibition (reported as % activation of signal), % at 10 µM; 0.83% of 360,000 active; AID 588458, 2011; DNA (cytosine-5)-methyltransferase 1 (Homo sapiens), P26358; in the data active = inhibition above about 50%
LMPTP inh: LMPTP phosphatase inhibitors, primary screen, biochemical, fluorescence intensity, uHTS | recombinant LMPTP-A, OMFP fluorogenic substrate | Low molecular weight phosphotyrosine protein phosphatase (Homo sapiens), P24666 | AID 651560, 2012 | 0.22% of 360,000 active | inhibition, % at 20 µM;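 active = compounds that cut the enzyme signal by at least half of the control window in the single-dose screen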;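 note: plate controls were DMSO wells with enzyme plus substrate for no effect and substrate without enzyme for full effect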
Target sequence (P24666 whole entry, looked up): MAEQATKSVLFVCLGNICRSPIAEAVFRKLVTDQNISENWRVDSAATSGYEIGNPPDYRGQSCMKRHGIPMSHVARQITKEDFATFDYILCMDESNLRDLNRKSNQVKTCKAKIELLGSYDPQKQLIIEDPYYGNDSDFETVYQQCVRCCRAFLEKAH
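Material: LMPTP-A; amount: 0.625 nM enzyme; doses: single 20 µM dose; times: reaction 50 min, room temperature, dark; technique: fluorescence intensity of OMFP turnover product; benchmarks: no-enzyme and uninhibited controls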
Starred values were filed as active, the others as inactive; / = not tested or not shown. Only some compounds are listed: those with a hit (about 2.1% of all), similar ones and a draw of the others.

SMILES	SUMO1-SIM PPI	GRK2 aptamer HTS	Scp1 inh	STEP inh	DNMT1 block	LMPTP inh
CC(C(=O)Nc1ccc(C#N)cc1)N(C)CC(=O)N(C)c1c(N)n(Cc2ccccc2)c(=O)[nH]c1=O (centres undefined)	46*	0	-10	-4	4	-1
O=C(NCc1cc(C(F)(F)F)ccc1Cl)c1cccc2c1C(=O)c1ccc(N3CCC(N4CCCCC4)CC3)cc1S2(=O)=O	64*	/	/	1	7	21
CCN1/C(=C/c2ccc3cc(C)cc(C)c3[n+]2CC)Sc2cc(C)ccc21	-41	/	32	4	-34	48*
COc1ccc(Br)cc1/C=N/n1c(-c2ccccc2)n[nH]c1=S	4	0	-2	0	4	-2
Cc1c(C(=O)OCC(C)C)[nH]c2c1C(=O)CC(c1ccco1)C2 (centres undefined)	9	1	7	3	9	69*
O=C(CSc1nnc2ccc(-c3ccco3)nn12)Nc1ccccc1F	6	/	4	2	10	53*
CC1=NN(c2ccc(C)cc2)C(=O)/C1=C/c1ccc(-c2cc([N+](=O)[O-])ccc2O)o1	80*	/	20	7	41	25
COc1cc(OC)cc(C2=Cc3ccccc3C(CC(=O)c3ccco3)N2c2ccc(-c3cccnc3)cc2)c1 (centres undefined)	-1	/	/	/	/	5
O=C(O)CCCN1C(=O)/C(=C\c2ccc(-c3nc4ccccc4s3)o2)SC1=S	56*	13	75*	65*	85*	22
COc1cc(/C=C2/C(=O)c3cccc([N+](=O)[O-])c3C2=O)c(Br)cc1O	17	5	69*	4	14	3
CCc1ccc(C(O)c2ncc(-c3ccccc3Cl)[nH]2)cc1 (centres undefined)	3	/	/	-3	-2	0
COc1ccc(CN2CCC[C@]3(N[C@H](c4ccc(C(F)(F)F)cc4)[C@@H]4C(=O)N(C)C(=O)[C@@H]43)C2=O)cc1	-3	/	/	2	4	-1
COc1ccc(C2=CC3=C(Br)C(=O)C(C)(O)C(=O)C3=CO2)cc1 (centres undefined)	52*	7	0	-1	7	-2
COc1cc(CN2C[C@@H](CO)O[C@@H](n3cnc4c(NCc5ccncc5)ncnc43)C2)cc(OC)c1OC	-1	/	/	-2	1	1
CC(C)CNC(=O)C1(C)CCCCCN1Cc1ccccc1-c1ccccc1 (centres undefined)	9	/	/	2	3	4
O=C(Nc1cccc([N+](=O)[O-])c1)c1cc2ccccc2cc1O	33	0	89*	5	2	4
O=C1c2ccccc2C(c2nnnn2-c2ccc3c(c2)OCCO3)N1C1CC1 (centres undefined)	5	/	/	/	/	0
O=C(Nc1cccc(-c2cn3ccccc3n2)c1)c1cc2ccccc2oc1=O	-6	22	3	81*	43	75*
CSc1ncccc1C(=O)OCC(=O)N(C)Cc1ccc(C)cc1	-1	/	/	-1	-1	-1
CCN(CC)C(=O)C1=C(C)N(CCC2=CCCCC2)C(=O)C(CC(=O)NC(c2ccccc2)c2ccccc2)C1 (centres undefined)	2	/	/	3	-3	1
CCC(=O)NCCc1nc2cc(NC(=O)c3ccccc3Cl)ccc2n1C	-1	0	4	-4	5	-2
O=[N+]([O-])c1ccc(C(=S)N2CCCC2)cc1	-19	1	-12	10	0	0
O=C(O[C@@H]1OC2COC(=O)c3cc(O)c(O)c(O)c3-c3c(cc(O)c(O)c3O)C(=O)O[C@@H]([C@H]1O)[C@@H]2O)c1cc(O)c(O)c(O)c1	46*	3	50*	11	90*	14
COc1ccc(C)cc1NC(=O)COC(=O)c1c(-c2ccccc2)noc1C	1	/	/	-1	-3	1
COc1ccc2noc3c2c1C(=O)c1ccccc1-3	-30	12	-6	-386	187*	-23
NC(=S)n1[nH]c(-c2ccc([N+](=O)[O-])cc2)c(N=Nc2cccc([N+](=O)[O-])c2)c1=O	88*	/	74*	22	-2	58*
C/C(N)=C(/C#N)C(=O)COc1ccc(Cl)cc1Cl	61*	0	-7	-3	-3	3

Screens as filed in PubChem BioAssay.
